The source made the active and inactive calls. The calls are words filed in the database; no cut-off is given here.
Columns and labels:
Assay type in all cases: cell-based
[1] = molecular target: T1, Peroxisome proliferator-activated receptor alpha (Homo sapiens) (UniProt Q07869); experiment: Agonist activity at GAL4-DBD fused human PPARalpha-LBD (159 to 468 residues) expressed in human HepG2 cells after 24 hrs by dual luciferase reporter gene based mammalian one hybrid assay relative to control
T1 sequence (whole entry): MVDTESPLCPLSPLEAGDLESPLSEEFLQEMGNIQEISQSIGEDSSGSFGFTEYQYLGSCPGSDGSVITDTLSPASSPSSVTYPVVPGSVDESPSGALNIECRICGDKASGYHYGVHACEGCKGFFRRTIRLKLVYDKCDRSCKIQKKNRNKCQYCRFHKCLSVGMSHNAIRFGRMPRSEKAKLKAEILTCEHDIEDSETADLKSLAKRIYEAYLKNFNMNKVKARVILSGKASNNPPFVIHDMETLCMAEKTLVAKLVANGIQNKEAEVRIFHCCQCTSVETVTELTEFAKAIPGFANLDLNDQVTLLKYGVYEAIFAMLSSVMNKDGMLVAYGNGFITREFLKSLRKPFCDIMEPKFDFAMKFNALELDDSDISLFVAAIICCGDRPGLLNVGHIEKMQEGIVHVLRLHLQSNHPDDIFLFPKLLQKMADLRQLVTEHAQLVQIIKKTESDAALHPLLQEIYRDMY
Outline: (§1)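 HepG2 cells (DMEM, 10% FBS) transfected with GAL4-DBD/human PPAR-LBD expression vector (0.05 μg), GALRE-luc reporter (0.1 μg) and pGL4.74 Renilla (0.01 μg). After overnight incubation, 0.1–20 μM compound or 0.1% DMSO for 24 h. Dual-luciferase readout, firefly normalized to Renilla. Fold activation over solvent, four independent transfections (mean ± SD, n = 4).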

[2] = molecular target: T1, Peroxisome proliferator-activated receptor alpha (Homo sapiens); experiment: Agonist activity at GAL4-DBD fused human PPARalpha-LBD (159 to 468 residues) expressed in human HepG2 cells at 10 uM after 24 hrs by dual luciferase reporter gene based mammalian one hybrid assay relative to control; outline: as §1
[3] = molecular target: T2, Peroxisome proliferator-activated receptor delta (Homo sapiens, UniProt Q03181); experiment: Agonist activity at GAL4-DBD fused human PPARbeta/delta-LBD (136 to 441 residues) expressed in human HepG2 cells at 0.1 to 20 uM after 24 hrs by luciferase reporter gene based mammalian one hybrid assay relative to control; outline: as §1
T2 sequence (Q03181 whole entry): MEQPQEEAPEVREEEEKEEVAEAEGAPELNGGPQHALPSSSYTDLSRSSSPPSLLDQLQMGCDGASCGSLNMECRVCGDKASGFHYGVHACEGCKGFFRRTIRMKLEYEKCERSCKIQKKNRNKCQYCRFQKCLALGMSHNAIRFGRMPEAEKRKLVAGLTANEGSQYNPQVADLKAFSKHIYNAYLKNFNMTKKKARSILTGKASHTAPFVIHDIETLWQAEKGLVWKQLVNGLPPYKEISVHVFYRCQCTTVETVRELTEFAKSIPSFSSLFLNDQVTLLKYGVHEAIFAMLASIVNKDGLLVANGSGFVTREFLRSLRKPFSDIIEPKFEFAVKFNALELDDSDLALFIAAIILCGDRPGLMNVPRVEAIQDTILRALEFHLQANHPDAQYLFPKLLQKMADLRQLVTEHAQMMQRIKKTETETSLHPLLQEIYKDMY

[4] = molecular target: T3, Peroxisome proliferator-activated receptor gamma (Homo sapiens, UniProt P37231); experiment: Agonist activity at GAL4-DBD fused human PPARgamma-LBD (157 to 475 residues) expressed in human HepG2 cells at 0.1 to 20 uM after 24 hrs by luciferase reporter gene based mammalian one hybrid assay relative to control; outline: as §1
T3 sequence (P37231 whole entry): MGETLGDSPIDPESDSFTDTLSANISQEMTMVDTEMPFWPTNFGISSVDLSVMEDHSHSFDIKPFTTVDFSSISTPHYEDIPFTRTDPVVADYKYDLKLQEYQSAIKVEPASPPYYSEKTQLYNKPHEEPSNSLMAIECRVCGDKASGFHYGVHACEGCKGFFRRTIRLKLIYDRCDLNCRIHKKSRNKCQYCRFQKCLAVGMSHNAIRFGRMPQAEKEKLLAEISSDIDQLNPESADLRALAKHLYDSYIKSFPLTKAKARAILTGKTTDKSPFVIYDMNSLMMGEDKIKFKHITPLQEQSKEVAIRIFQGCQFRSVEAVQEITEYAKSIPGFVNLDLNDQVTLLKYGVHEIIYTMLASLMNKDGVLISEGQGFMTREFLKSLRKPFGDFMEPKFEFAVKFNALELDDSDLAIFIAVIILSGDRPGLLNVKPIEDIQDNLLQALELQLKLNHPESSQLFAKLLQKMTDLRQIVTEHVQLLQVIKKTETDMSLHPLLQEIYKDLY

[5] = molecular target: T4, Peroxisome proliferator-activated receptor delta (Homo sapiens) (UniProt Q03181); experiment: Antagonist activity at GAL4-DBD fused human PPARbeta/delta-LBD (136 to 441 residues) expressed in human HepG2 cells assessed as inhibition of GW0742-induced receptor activation at 10 uM by luciferase reporter gene based mammalian one hybrid assay
T4 sequence (whole entry): T2 sequence (Q03181 whole entry)
Outline: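 HepG2 cells transfected with GAL4/PPARβ/δ-LBD vector (0.05 μg), GALRE-luc (0.1 μg) and pGL4.74 (0.01 μg). Treated 24 h with 10 μM compound, 10 μM GW0742, or both together, vs 0.1% DMSO. Dual-luciferase, Renilla-normalized. Fold over solvent, four transfections (mean ± SD, n = 4).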

[6] = molecular target: T1, Peroxisome proliferator-activated receptor alpha (Homo sapiens); experiment: Agonist activity at full length human N-terminal Myc-tagged PPARalpha expressed in human HepG2 cells coexpressing RXRalpha assessed as transcriptional activation of PPRE at 10 uM incubated for 24 hrs by dual luciferase reporter gene assay
Outline: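 HepG2 cells co-transfected with PPRE-luc reporter (0.1 μg), PPARα and RXRα expression vectors (0.05 μg each) and pGL4.74 (0.01 μg). Treated 24 h with test compound or 0.1% DMSO. Dual-luciferase readout, firefly/Renilla. Fold activation over solvent, four independent transfections (mean ± SD, n = 4).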

[7] = molecular target: T1, Peroxisome proliferator-activated receptor alpha (Homo sapiens); experiment: Agonist activity at PPARalpha in human THP1 cells assessed as induction of CPT-1 mRNA expression after 24 hrs by RT-qPCR analysis
Outline: (§2)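 THP-1 cells (RPMI-1640, 10% FBS) differentiated with 200 nM PMA for 48 h, then treated 24 h with compound (1, 10, 20 μM; reference 50 μM) or 0.1% DMSO. Total RNA extracted, reverse transcribed. SYBR qPCR, 40 cycles (98 °C 5 s, 55 °C 20 s, 72 °C 30 s). Normalized to β-actin mRNA. Fold over solvent, n = 4 (mean ± SD).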

[8] = molecular target: T1, Peroxisome proliferator-activated receptor alpha (Homo sapiens); experiment: Agonist activity at PPARalpha in human THP1 cells assessed as induction of PDK4 mRNA expression after 24 hrs by RT-qPCR analysis; outline: as §2
[9] = molecular target: T1, Peroxisome proliferator-activated receptor alpha (Homo sapiens); experiment: Agonist activity at PPARalpha in human THP1 cells assessed as induction of ABCA1 mRNA expression after 24 hrs by RT-qPCR analysis; outline: as §2
[10] = molecular target: T1, Peroxisome proliferator-activated receptor alpha (Homo sapiens); experiment: Agonist activity at PPARalpha in human THP1 cells assessed as induction of PDK4 mRNA expression at 20 uM in presence of MK-886 after 24 hrs by RT-qPCR analysis
Outline: (§3)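 PMA-differentiated THP-1 cells (200 nM, 48 h) pretreated 1 h with MK-886 (200 μM), then given compound or 0.1% DMSO for 24 h. Target mRNA measured by SYBR RT-qPCR and normalized to β-actin. Fold induction over solvent, four experiments (mean ± SD, n = 4).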

[11] = molecular target: T1, Peroxisome proliferator-activated receptor alpha (Homo sapiens); experiment: Agonist activity at PPARalpha in human THP1 cells assessed as induction of CPT-1 mRNA expression at 20 uM in presence of MK-886 after 24 hrs by RT-qPCR analysis; outline: as §3
[12] = molecular target: T1, Peroxisome proliferator-activated receptor alpha (Homo sapiens); experiment: Agonist activity at PPARalpha in human THP1 cells assessed as induction of ABCA1 mRNA expression at 20 uM in presence of MK-886 after 24 hrs by RT-qPCR analysis; outline: as §3
[13] = molecular target: T1, Peroxisome proliferator-activated receptor alpha (Homo sapiens); experiment: Agonist activity at PPARalpha in human THP1 cells assessed as induction of PPARalpha mRNA expression after 24 hrs by RT-qPCR analysis; outline: as §2
[14] = molecular target: T1, Peroxisome proliferator-activated receptor alpha (Homo sapiens); experiment: Agonist activity at PPARalpha in human THP1 cells assessed as induction of PPARalpha mRNA expression at 20 uM in presence of MK-886 after 24 hrs by RT-qPCR analysis; outline: as §3
HepG2 = experiment: Cytotoxicity against human HepG2 cells assessed as reduction in cell viability at 10 uM after 24 hrs by MTS assay; details: hepg2, 24 h
THP-1 = experiment: Cytotoxicity against PMA-differentiated human THP1 cells assessed as reduction in cell viability at 10 uM after 24 hrs by MTS assay; details: thp-1, 24 h

Row | Structure (SMILES) | Activity [1] | Activity [2] | Activity [3] | Activity [4] | inhibition [5] | Activity [6] | Activity [7] | Activity [8] | Activity [9] | Activity [10] | Activity [11] | Activity [12] | Activity [13] | Activity [14] | Activity (HepG2) | Activity (THP-1)
1 | COc1cccc2c1[nH]c1c(CCC(OC)C(=O)c3nccc4c3[nH]c3ccccc34)ncc(OC)c12 (configuration not stated) [PICRASIDINE C] | Dose-dependent effect | Active | Not Active | Not Active | inactive | Active | Dose-dependent effect | Dose-dependent effect | Dose-dependent effect | inactive | inactive | inactive | Dose-dependent effect | inactive | Non-Toxic | Non-Toxic
2 | Cc1cccc(Nc2cc(Cl)nc(SCC(=O)O)n2)c1C | – | Active | – | – | – | – | – | – | – | – | – | – | – | – | – | –
